≈ marks a conversion by molar mass, not a printed value.
What was measured:
Format in all cases: functional
Staphylococcus aureus [1] = test: Antimicrobial activity against constitutively erythromycin resistant and methicillin resistant Staphylococcus aureus PU20 expressing c-ermC incubated in CAMHB medium for 20 hrs by two-fold microbroth dilution method; conditions: PU20, 20 h
In short: (§1)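 Purified fresh Staphylococcus isolate at about 5×10^5 CFU/ml final in CAMHB, 35 °C for 20 h. Each run included ATCC strains and reference antibiotics as QC, plus an antibiotic-free growth control.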

Streptococcus pyogenes [2] = test: Bactericidal activity against inducibly erythromycin resistant Streptococcus pyogenes 01-968 expressing i-ermA assessed as reduction in colony formation incubated in CAMHB medium for 20 to 24 hrs followed by 24 hrs subculturing in the medium without test compound
Staphylococcus aureus [3] = test: Ratio of MBC to MIC for inducibly erythromycin-resistant and methicillin resistant Staphylococcus aureus PU32 expressing i-ermA
Staphylococcus aureus [4] = test: Bactericidal activity against constitutively erythromycin resistant and methicillin-resistant Staphylococcus aureus PU20 expressing c-ermC assessed as reduction in colony formation incubated in CAMHB medium for 20 hrs followed by 24 hrs subculturing in the medium without test compound
Streptococcus pneumoniae [5] = test: Antimicrobial activity against erythromycin-susceptible Streptococcus pneumoniae ATCC 49619 incubated in CAMHB medium for 20 to 24 hrs by two-fold microbroth dilution method
Streptococcus pneumoniae [6] = test: Ratio of MBC to MIC for erythromycin-susceptible Streptococcus pneumoniae ATCC 49619
Streptococcus pneumoniae [7] = test: Antimicrobial activity against mef-encoded erythromycin resistant Streptococcus pneumoniae PU09 incubated in CAMHB medium for 20 to 24 hrs by two-fold microbroth dilution method
Streptococcus pyogenes [8] = test: Ratio of MBC to MIC for inducibly erythromycin resistant Streptococcus pyogenes 01-968 expressing i-ermA
Streptococcus pneumoniae [9] = test: Bactericidal activity against erythromycin-susceptible Streptococcus pneumoniae ATCC 49619 assessed as reduction in colony formation incubated in CAMHB medium for 20 to 24 hrs followed by 24 hrs subculturing in the medium without test compound
Staphylococcus aureus [10] = test: Bactericidal activity against inducibly erythromycin-resistant and methicillin resistant Staphylococcus aureus PU32 expressing i-ermA assessed as reduction in colony formation incubated in CAMHB medium for 20 hrs followed by 24 hrs subculturing in the medium without test compound
Streptococcus pyogenes [11] = test: Antimicrobial activity against inducibly erythromycin resistant Streptococcus pyogenes 01-968 expressing i-ermA incubated in CAMHB medium for 20 to 24 hrs by two-fold microbroth dilution method
Haemophilus influenzae [12] = test: Ratio of MBC to MIC for azithromycin-susceptible Haemophilus influenzae ATCC 49247
Streptococcus pneumoniae [13] = test: Bactericidal activity against mef-encoded erythromycin resistant Streptococcus pneumoniae PU09 assessed as reduction in colony formation incubated in CAMHB medium for 20 to 24 hrs followed by 24 hrs subculturing in the medium without test compound
Haemophilus influenzae [14] = test: Antimicrobial activity against azithromycin-susceptible Haemophilus influenzae ATCC 49247 incubated in HTM broth medium for 20 to 24 hrs by two-fold microbroth dilution method
Streptococcus pneumoniae [15] = test: Ratio of MBC to MIC for mef-encoded erythromycin resistant Streptococcus pneumoniae PU09
Haemophilus influenzae [16] = test: Bactericidal activity against azithromycin-susceptible Haemophilus influenzae ATCC 49247 assessed as reduction in colony formation incubated in HTM broth medium for 20 to 24 hrs followed by 24 hrs subculturing in the medium without test compound
Staphylococcus aureus [17] = test: Antimicrobial activity against inducibly erythromycin-resistant and methicillin resistant Staphylococcus aureus PU32 expressing i-ermA incubated in CAMHB medium for 20 hrs by two-fold microbroth dilution method; conditions: PU32, 20 h; in short: as §1
Staphylococcus aureus [18] = test: Antimicrobial activity against erythromycin-susceptible Staphylococcus aureus ATCC 29213 incubated in CAMHB medium for 20 hrs by two-fold microbroth dilution method; conditions: ATCC 29213, 20 h
In short: (§2)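 Clinical isolates and ATCC strains, purified by plate activation and used fresh; inoculum about 5×10^5 CFU/ml final. Grown in CAMHB at 35 °C for 20 h.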

Streptococcus pyogenes [19] = test: Antimicrobial activity against erythromycin-susceptible Streptococcus pyogenes A3 incubated in CAMHB medium for 20 to 24 hrs by two-fold microbroth dilution method
Staphylococcus aureus [20] = test: Antimicrobial activity against constitutively erythromycin resistant Staphylococcus aureus PU20 expressing c-ermC incubated in CAMHB medium for 20 hrs by two-fold microbroth dilution method; conditions: PU20, 20 h
In short: (§3)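 Purified fresh Staphylococcus isolate at about 5×10^5 CFU/ml final in CAMHB, 35 °C for 20 h. […] Each run included ATCC strains and reference antibiotics as QC, plus an antibiotic-free growth control.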

Streptococcus pyogenes [21] = test: Antimicrobial activity against constitutively erythromycin resistant Streptococcus pyogenes A2 expressing c-erm incubated in CAMHB medium for 20 to 24 hrs by two-fold microbroth dilution method
In short: (§4)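 Purified fresh Streptococcus isolate at about 5×10^5 CFU/ml final in CAMHB with 5% horse serum, 35 °C for 20–24 h. […] Each run included ATCC strains and reference antibiotics as QC, plus an antibiotic-free growth control.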

Staphylococcus aureus [22] = test: Antimicrobial activity against inducibly erythromycin resistant Staphylococcus aureus PU64 expressing i-ermA incubated in CAMHB medium for 20 hrs by two-fold microbroth dilution method; conditions: PU64, 20 h; in short: as §3
[23] = system: Staphylococcus epidermidis; test: Antimicrobial activity against Staphylococcus epidermidis E1 incubated in CAMHB medium for 20 hrs by two-fold microbroth dilution method; conditions: E1, 20 h; in short: as §2
Staphylococcus aureus [24] = test: Antimicrobial activity against inducibly erythromycin-resistant Staphylococcus aureus PU32 expressing i-ermA incubated in CAMHB medium for 20 hrs by two-fold microbroth dilution method; conditions: PU32, 20 h; in short: as §3
Streptococcus pneumoniae [25] = test: Antimicrobial activity against constitutively erythromycin resistant Streptococcus pneumoniae PU27 expressing c-erm incubated in CAMHB medium for 20 to 24 hrs by two-fold microbroth dilution method; in short: as §4

Row | SMILES | MIC (Staphylococcus aureus [1]) [µg/mL] | MBC (Streptococcus pyogenes [2]) [µg/mL] | Ratio (Staphylococcus aureus [3]) | MIC (Streptococcus pneumoniae [5]) [µg/mL] | Ratio (Streptococcus pneumoniae [6]) | MIC (Streptococcus pneumoniae [7]) [µg/mL] | Ratio (Streptococcus pyogenes [8]) | MBC (Streptococcus pneumoniae [9]) [µg/mL] | MBC (Staphylococcus aureus [10]) [µg/mL] | MIC (Streptococcus pyogenes [11]) [µg/mL] | Ratio (Haemophilus influenzae [12]) | MBC (Streptococcus pneumoniae [13]) [µg/mL] | MIC (Haemophilus influenzae [14]) [µg/mL] | Ratio (Streptococcus pneumoniae [15]) | MBC (Haemophilus influenzae [16]) [µg/mL] | MIC (Staphylococcus aureus [17]) [µg/mL] | MIC (Staphylococcus aureus [18]) [µg/mL] | MIC (Streptococcus pyogenes [19]) [µg/mL] | MIC (Staphylococcus aureus [20]) [µg/mL] | MIC (Streptococcus pyogenes [21]) [µg/mL] | also measured
1 | C#CCNCCC(=O)O[C@H]1[C@H](C)[C@@H](O[C@@H]2O[C@H](C)C[C@H](N(C)C)[C@H]2O)[C@](C)(OC)C[C@@H](C)/C(=N\OC)[C@H](C)[C@H]2OC(=O)O[C@]2(C)[C@@H](CC)OC(=O)[C@@H]1C | 256 (≈ 340 µM) | > 4 | >8 | 0.13 (≈ 0.172 µM) | 8 | 2 (≈ 2.65 µM) | >8 | 1 (≈ 1.33 µM) | > 128 | 0.5 (≈ 0.663 µM) | 1 | 4 (≈ 5.31 µM) | 128 (≈ 170 µM) | 2 | 128 (≈ 170 µM) | 16 (≈ 21.2 µM) | – | – | – | – | MBC (Staphylococcus aureus [4]): > 256 µg/mL
2 | CC[C@H]1OC(=O)[C@H](C)[C@@H](OC(=O)CCNCC#Cc2cccnc2)[C@H](C)[C@@H](O[C@@H]2O[C@H](C)C[C@H](N(C)C)[C@H]2O)[C@](C)(OC)C[C@@H](C)/C(=N\OC)[C@H](C)[C@H]2OC(=O)O[C@@]21C | 256 (≈ 308 µM) | > 64 | >4 | 1 (≈ 1.2 µM) | 4 | 8 (≈ 9.63 µM) | >8 | 4 (≈ 4.81 µM) | > 256 | 8 (≈ 9.63 µM) | 1 | 16 (≈ 19.3 µM) | 256 (≈ 308 µM) | 2 | 256 (≈ 308 µM) | 64 (≈ 77 µM) | – | – | – | – | MBC (Staphylococcus aureus [4]): > 256 µg/mL
3 | CC[C@H]1OC(=O)[C@H](C)[C@@H](OC(=O)NCCCCc2cccnc2)[C@H](C)[C@@H](O[C@@H]2O[C@H](C)C[C@H](N(C)C)[C@H]2O)[C@](C)(OC)C[C@@H](C)/C(=N\OC)[C@H](C)[C@H]2OC(=O)O[C@@]21C | > 256 | 128 (≈ 156 µM) | >8 | 0.5 (≈ 0.609 µM) | 4 | 8 (≈ 9.74 µM) | 1 | 2 (≈ 2.44 µM) | > 256 | 128 (≈ 156 µM) | 1 | 8 (≈ 9.74 µM) | 256 (≈ 312 µM) | 1 | 256 (≈ 312 µM) | 32 (≈ 39 µM) | – | – | – | – | –
4 | CC[C@H]1OC(=O)[C@H](C)[C@@H](OC(=O)NCC#Cc2cccnc2)[C@H](C)[C@@H](O[C@@H]2O[C@H](C)C[C@H](N(C)C)[C@H]2O)[C@](C)(OC)C[C@@H](C)/C(=N\OC)[C@H](C)[C@H]2OC(=O)O[C@@]21C | > 256 | 4 (≈ 4.98 µM) | >8 | 0.03 (≈ 0.0374 µM) | 2 | 0.5 (≈ 0.623 µM) | 4 | 0.062 (≈ 0.0772 µM) | > 128 | 1 (≈ 1.25 µM) | – | 2 (≈ 2.49 µM) | > 256 | 4 | – | 16 (≈ 19.9 µM) | – | – | – | – | –
5 | C=CCNCCC(=O)O[C@H]1[C@H](C)[C@@H](O[C@@H]2O[C@H](C)C[C@H](N(C)C)[C@H]2O)[C@](C)(OC)C[C@@H](C)/C(=N\OC)[C@H](C)[C@H]2OC(=O)O[C@]2(C)[C@@H](CC)OC(=O)[C@@H]1C | > 256 | > 8 | >8 | 1 (≈ 1.32 µM) | 2 | 4 (≈ 5.29 µM) | >8 | 2 (≈ 2.65 µM) | > 256 | 1 (≈ 1.32 µM) | 1 | 8 (≈ 10.6 µM) | 256 (≈ 339 µM) | – | 256 (≈ 339 µM) | 32 (≈ 42.3 µM) | – | – | – | – | –
6 | C=CCO/N=C1\[C@H](C)C[C@@](C)(OC)[C@H](O[C@@H]2O[C@H](C)C[C@H](N(C)C)[C@H]2O)[C@@H](C)[C@H](OCC#Cc2cncc(C#N)c2)[C@@H](C)C(=O)O[C@H](CC)[C@@]2(C)OC(=O)O[C@@H]2[C@H]1C | – | – | – | 4 (≈ 4.93 µM) | – | 8 (≈ 9.86 µM) | – | – | – | – | – | – | – | – | – | – | 64 (≈ 78.9 µM) | 4 (≈ 4.93 µM) | 128 (≈ 158 µM) | 128 (≈ 158 µM) | MIC (Staphylococcus aureus [22]): 128 µg/mL (≈ 158 µM); MIC [23]: 256 µg/mL (≈ 316 µM); MIC (Staphylococcus aureus [24]): 128 µg/mL (≈ 158 µM); MIC (Streptococcus pneumoniae [25]): 64 µg/mL (≈ 78.9 µM)
7 | C=CCO/N=C1\[C@H](C)C[C@@](C)(OC)[C@H](O[C@@H]2O[C@H](C)C[C@H](N(C)C)[C@H]2O)[C@@H](C)[C@H](OCC#Cc2ccc(N)cn2)[C@@H](C)C(=O)O[C@H](CC)[C@@]2(C)OC(=O)O[C@@H]2[C@H]1C | – | – | – | 4 (≈ 4.99 µM) | – | 8 (≈ 9.99 µM) | – | – | – | – | – | – | – | – | – | – | 64 (≈ 79.9 µM) | 4 (≈ 4.99 µM) | > 256 | 128 (≈ 160 µM) | MIC (Staphylococcus aureus [22]): > 256 µg/mL; MIC [23]: > 256 µg/mL; MIC (Staphylococcus aureus [24]): 128 µg/mL (≈ 160 µM); MIC (Streptococcus pneumoniae [25]): 64 µg/mL (≈ 79.9 µM)
8 | C=CCO/N=C1\[C@H](C)C[C@@](C)(OC)[C@H](O[C@@H]2O[C@H](C)C[C@H](N(C)C)[C@H]2O)[C@@H](C)[C@H](OCC#Cc2cccc(N)n2)[C@@H](C)C(=O)O[C@H](CC)[C@@]2(C)OC(=O)O[C@@H]2[C@H]1C | – | – | – | 4 (≈ 4.99 µM) | – | 4 (≈ 4.99 µM) | – | – | – | – | – | – | – | – | – | – | 64 (≈ 79.9 µM) | 4 (≈ 4.99 µM) | 256 (≈ 320 µM) | 64 (≈ 79.9 µM) | MIC (Staphylococcus aureus [22]): 128 µg/mL (≈ 160 µM); MIC [23]: 256 µg/mL (≈ 320 µM); MIC (Staphylococcus aureus [24]): 256 µg/mL (≈ 320 µM); MIC (Streptococcus pneumoniae [25]): 64 µg/mL (≈ 79.9 µM)
9 | C=CCO/N=C1\[C@H](C)C[C@@](C)(OC)[C@H](O[C@@H]2O[C@H](C)C[C@H](N(C)C)[C@H]2O)[C@@H](C)[C@H](OCC#Cc2ccc(N)nc2)[C@@H](C)C(=O)O[C@H](CC)[C@@]2(C)OC(=O)O[C@@H]2[C@H]1C | – | – | – | 2 (≈ 2.5 µM) | – | 4 (≈ 4.99 µM) | – | – | – | – | – | – | – | – | – | – | 32 (≈ 40 µM) | 4 (≈ 4.99 µM) | 256 (≈ 320 µM) | 64 (≈ 79.9 µM) | MIC (Staphylococcus aureus [22]): 256 µg/mL (≈ 320 µM); MIC [23]: 256 µg/mL (≈ 320 µM); MIC (Staphylococcus aureus [24]): 256 µg/mL (≈ 320 µM); MIC (Streptococcus pneumoniae [25]): 64 µg/mL (≈ 79.9 µM)
